The text below walks through data of ChEMBL document CHEMBL3244095, “Synthesis and antitumor activity of 5-azacytosine arabinoside” (J Med Chem, 1979).

For series [1], the system named is L1210. The series can be described thus: Antitumor activity in mouse L1210 cells allografted in CDF1 mouse assessed as increase in life span at 6.25 mg/kg, ip administered as qd for 9 days relative to control. Particulars: 216 h, route intraperitoneal. Format: functional. The essentials:
(§1)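 CDF1 mice inoculated ip with 10^5 L1210 leukemia cells on day 0; compounds in 0.9% saline given ip once daily days 1–9 (nine injections) across a dose-response range. Antitumor activity = mean increase in life span over untreated controls, expressed as % ILS; duplicate experiments, with drug-related deaths and weight loss monitored.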

For series [2], the system named is Mus musculus. The series can be described thus: Toxicity in CDF1 mouse assessed as change in body weight at 0.78 mg/kg, ip measured on day 5 relative to control. Format: organism-based. Also noted: dose 0.78 mg/kg, route intraperitoneal. Conditions: in vivo. The gist of the method: (§2)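 CDF1 mice were implanted ip with 10^5 L1210 leukemia cells on day 0. Drug in 0.9% saline was given ip once daily on days 1–9 (nine injections) in a dose-response design. Body weight was compared with untreated tumor-bearing controls. The work was done as duplicate experiments.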

A short description of series [3]: Drug degradation in water solution at 25 degC after 5.5 hrs by reverse phase liquid chromatography. Format: physicochemical. Conditions: read-out: Drug degradation. The gist of the method: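 Parent held at 25 °C and sampled over time. Its disappearance was fitted to a first-order rate equation, and the fraction lost was taken at 5.5 h from that fit.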
Series [4] relates to L1210. Put plainly: Antitumor activity in mouse L1210 cells allografted in CDF1 mouse assessed as increase in life span at 3.12 mg/kg, ip administered as qd for 9 days relative to control. Particulars: 216 h, route intraperitoneal. Format: functional. The gist of the method: as §1
The test system of series [5] is L1210. Put plainly: Antitumor activity in mouse L1210 cells allografted in CDF1 mouse assessed as increase in life span at 1.56 mg/kg, ip administered as qd for 9 days relative to control. Format: functional. Conditions: 216 h, route intraperitoneal. The essentials: as §1
Series [6] deals with Mus musculus. The series can be described thus: Toxicity in CDF1 mouse assessed as change in body weight at 12.5 mg/kg, ip measured on day 5 relative to control. Format: organism-based. Also noted: dose 12.5 mg/kg, route intraperitoneal. Conditions: in vivo. The gist of the method: as §2
Series [7] has as its system L1210. The series can be described thus: Antitumor activity in mouse L1210 cells allografted in CDF1 mouse assessed as increase in life span at 0.78 mg/kg, ip administered as qd for 9 days relative to control. Format: functional. Particulars: 216 h, route intraperitoneal. The gist of the method:
as §1

In series [8] the test system is Mus musculus. The series can be described thus: Toxicity in CDF1 mouse assessed as change in body weight at 6.25 mg/kg, ip measured on day 5 relative to control. Conditions: in vivo. Format: organism-based. Also noted: dose 6.25 mg/kg, route intraperitoneal. The essentials:
as §2

Series [9] concerns Mus musculus. Put plainly: Toxicity in CDF1 mouse assessed as change in body weight at 1.56 mg/kg, ip measured on day 5 relative to control. Conditions: in vivo. Format: organism-based. Also noted: dose 1.56 mg/kg, route intraperitoneal. The gist of the method:
as §2

The test system of series [10] is Mus musculus. Put plainly: Toxicity in CDF1 mouse assessed as change in body weight at 3.12 mg/kg, ip measured on day 5 relative to control. Type of series: organism-based. Also noted: dose 3.12 mg/kg, route intraperitoneal. Conditions: in vivo. The essentials: as §2
Series [11] concerns L1210. The series can be described thus: Antitumor activity in mouse L1210 cells allografted in CDF1 mouse assessed as increase in life span at 25 mg/kg, ip administered as qd for 9 days relative to control. Format: functional. Particulars: 216 h, route intraperitoneal. The essentials:
as §1

The test system of series [12] is Mus musculus. Put plainly: Toxicity in CDF1 mouse assessed as change in body weight at 50 mg/kg, ip measured on day 5 relative to control. Type of series: organism-based. Also noted: dose 50 mg/kg, route intraperitoneal. Particulars: in vivo. The essentials: as §2
In series [13] the test system is L1210. The series can be described thus: Antitumor activity in mouse L1210 cells allografted in CDF1 mouse assessed as increase in life span at 40 mg/kg, ip administered as qd for 9 days relative to control. Particulars: 216 h, route intraperitoneal. Format: functional. The gist of the method: as §1
In series [14] the test system is L1210. The series can be described thus: Antitumor activity in mouse L1210 cells allografted in CDF1 mouse assessed as increase in life span at 20 mg/kg, ip administered as qd for 9 days relative to control. Type of series: functional. Conditions: 216 h, route intraperitoneal. The essentials: as §1
Series [15] is described as follows: Half life of the compound. Format: physicochemical.
Series [16] concerns Mus musculus. The series can be described thus: Toxicity in CDF1 mouse assessed as change in body weight at 80 mg/kg, ip measured on day 5 relative to control. Type of series: organism-based. Conditions: in vivo. Also noted: dose 80 mg/kg, route intraperitoneal. The essentials:
as §2

Series [17] deals with Mus musculus. Put plainly: Toxicity in CDF1 mouse assessed as change in body weight at 5 mg/kg, ip measured on day 5 relative to control. Type of series: organism-based. Also noted: dose 5 mg/kg, route intraperitoneal. Conditions: in vivo. The essentials: as §2
Series [18] concerns Mus musculus. The series can be described thus: Toxicity in CDF1 mouse assessed as change in body weight at 10 mg/kg, ip measured on day 5 relative to control. Conditions: in vivo. Format: organism-based. Also noted: dose 10 mg/kg, route intraperitoneal. The gist of the method:
as §2

For series [19], the system named is L1210. Put plainly: Antitumor activity in mouse L1210 cells allografted in CDF1 mouse assessed as increase in life span at 10 mg/kg, ip administered as qd for 9 days relative to control. Format: functional. Particulars: 216 h, route intraperitoneal. The gist of the method: as §1
Series [20] has as its system Mus musculus. The series can be described thus: Toxicity in CDF1 mouse assessed as change in body weight at 25 mg/kg, ip measured on day 5 relative to control. Particulars: in vivo. Format: organism-based. Also noted: dose 25 mg/kg, route intraperitoneal. The gist of the method:
as §2

The test system of series [21] is L1210. Put plainly: Antitumor activity in mouse L1210 cells allografted in CDF1 mouse assessed as increase in life span at 5 mg/kg, ip administered as qd for 9 days relative to control. Format: functional. Particulars: 216 h, route intraperitoneal. The essentials: as §1
In series [22] the test system is Mus musculus. Put plainly: Toxicity in CDF1 mouse assessed as change in body weight at 20 mg/kg, ip measured on day 5 relative to control. Particulars: in vivo. Format: organism-based. Also noted: dose 20 mg/kg, route intraperitoneal. The gist of the method:
as §2

Series [23] has as its system Mus musculus. The series can be described thus: Toxicity in CDF1 mouse assessed as change in body weight at 40 mg/kg, ip measured on day 5 relative to control. Type of series: organism-based. Particulars: in vivo. Also noted: dose 40 mg/kg, route intraperitoneal. The gist of the method: as §2
For series [24], the system named is Mus musculus. Put plainly: Toxicity in CDF1 mouse assessed as change in body weight at 100 mg/kg, ip measured on day 5 relative to control. Format: organism-based. Also noted: dose 100 mg/kg, route intraperitoneal. Conditions: in vivo. The essentials: as §2
The test system of series [25] is L1210. The series can be described thus: Antitumor activity in mouse L1210 cells allografted in CDF1 mouse assessed as increase in life span at 80 mg/kg, ip administered as qd for 9 days relative to control. Type of series: functional. Particulars: 216 h, route intraperitoneal. The essentials: as §1
The subject of series [26] is L1210. The series can be described thus: Antitumor activity in mouse L1210 cells allografted in CDF1 mouse assessed as increase in life span at 12.5 mg/kg, ip administered as qd for 9 days relative to control. Type of series: functional. Particulars: 216 h, route intraperitoneal. The essentials: as §1
Series [27] relates to Mus musculus. The series can be described thus: Toxicity in CDF1 mouse assessed as change in body weight at 200 mg/kg, ip measured on day 5 relative to control. Type of series: organism-based. Also noted: dose 200 mg/kg, route intraperitoneal. Particulars: in vivo. The gist of the method:
as §2

Series [28] concerns L1210. Put plainly: Antitumor activity in mouse L1210 cells allografted in CDF1 mouse assessed as increase in life span at 200 mg/kg, ip administered as qd for 9 days relative to control. Format: functional. Conditions: 216 h, route intraperitoneal. The gist of the method: as §1
In series [29] the test system is L1210. Put plainly: Antitumor activity in mouse L1210 cells allografted in CDF1 mouse assessed as increase in life span at 100 mg/kg, ip administered as qd for 9 days relative to control. Format: functional. Particulars: 216 h, route intraperitoneal. The gist of the method: as §1
Series [30] deals with L1210. Put plainly: Antitumor activity in mouse L1210 cells allografted in CDF1 mouse assessed as increase in life span at 50 mg/kg, ip administered as qd for 9 days relative to control. Format: functional. Particulars: 216 h, route intraperitoneal. The essentials: as §1
Series [31] can be described thus: Drug degradation in water solution at 25 degC after 4 hrs by reverse phase liquid chromatography. Format: physicochemical. Particulars: read-out: Drug degradation. The gist of the method:
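Nucleoside in water solution held at 25 °C; the loss of parent compound over time was measured by LC analysis. Degradation was read at 4 h.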

Regarding `Nc1ncn([C@@H]2O[C@H](CO)[C@@H](O)[C@H]2O)c(=O)n1` [AZACITIDINE], the ILS at 6.25 mg/kg with L1210 [1] stood at 1%. For the same compound, the Activity in the series with Mus musculus [2] is -2 g; in the series on Mus musculus [6] it was “Toxic”; in the series with Mus musculus [8], -6.1 g; in the series with Mus musculus [9] it was -1.3 g; with Mus musculus [10], -5.3 g. The degraded at 5.5 h in series [3] was found to be 15%. In addition, the ILS at 3.12 mg/kg in the series on L1210 [4] was 33%. For the same compound, the ILS at 1.56 mg/kg in the series on L1210 [5] was determined as 66%. Also, the increase in life span (ILS) at 0.78 mg/kg in the series on L1210 [7] turned out to be 26%.

On to `Nc1ccn([C@@H]2O[C@H](CO)[C@@H](O)[C@@H]2O)c(=O)n1` [CYTARABINE], for which the ILS at 25 mg/kg in the series on L1210 [11] was 121%. Further, in the series on L1210 [1], the ILS at 6.25 mg/kg was determined as 34%. Also, the Activity in the series on Mus musculus [12] is reported as -1.8 g; in the series with Mus musculus [16], -1.8 g; in the series on Mus musculus [17] it was 0.4 g; in the series with Mus musculus [6], -0.4 g; in the series on Mus musculus [18], -0.2 g; in the series with Mus musculus [20], 0 g. Moreover, the Activity in the series on Mus musculus [22] is -0.3 g; in the series on Mus musculus [23], -1 g; in the series on Mus musculus [24], “Non-toxic”; with Mus musculus [8], 0.3 g; with Mus musculus [10] it was 0.3 g; in the series on Mus musculus [27] it was “Non-toxic”. In addition, the ILS at 40 mg/kg with L1210 [13] was determined as 123%. Also, the ILS at 20 mg/kg in the series on L1210 [14] came to 127%. Moreover, the ILS at 3.12 mg/kg in the series on L1210 [4] amounted to 28%. In addition, the half-life in series [15] is 34 h. Also, the ILS at 10 mg/kg with L1210 [19] is 84%. Besides, in the series with L1210 [21], the ILS at 5 mg/kg is 47%. Further, the increase in lifespan (ILS) at 80 mg/kg with L1210 [25] stood at 92%. The ILS at 12.5 mg/kg in the series on L1210 [26] was found to be 91%.

For `Nc1ncn([C@@H]2O[C@H](CO)[C@@H](O)[C@@H]2O)c(=O)n1` [FAZARABINE], the ILS at 200 mg/kg with L1210 [28] came to 19%. The ILS at 25 mg/kg in the series with L1210 [11] was 58%. Further, the ILS at 100 mg/kg in the series on L1210 [29] came out at 80%. In addition, the ILS at 6.25 mg/kg in the series with L1210 [1] turned out to be 41%. Further, the Activity is on record as -3.3 g in the series on Mus musculus [12]; -1.2 g in the series on Mus musculus [2]; -3.7 g with Mus musculus [6]; -4 g in the series on Mus musculus [20]; -4 g with Mus musculus [24]; -2.5 g with Mus musculus [8]. Further, the results for the Activity in the series on Mus musculus [9], with Mus musculus [10] and in the series on Mus musculus [27] were -1.3 g, -3.3 g and -2.8 g, respectively. In the series with L1210 [4], the ILS at 3.12 mg/kg was determined as 28%. Moreover, the ILS at 1.56 mg/kg in the series with L1210 [5] was determined as 66%. Further, in the series with L1210 [7], the ILS at 0.78 mg/kg turned out to be 39%. For the same compound, the ILS at 50 mg/kg in the series with L1210 [30] turned out to be 92%. For the same compound, the ILS at 12.5 mg/kg in the series with L1210 [26] worked out at 58%. In addition, the degraded at 4 h in series [31] amounted to 15%.
